ChEMBL document CHEMBL1130279 (J Med Chem, 1997)

Experiments:
[1] = target: T1, Sodium-dependent dopamine transporter (Rattus norvegicus, UniProt P23977); assay: Displacement of [3H]WIN-35428 from dopamine transporter in rat caudate putamen tissue; format: tissue-based
Summary of the method: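 Compounds were tested as oxalate salts unless noted; some were hydrochloride or fumarate. Values are mean ± SEM of three experiments, each run in triplicate.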

Rattus norvegicus = species on record: Rattus norvegicus; assay: Compound was evaluated for its ability to inhibit uptake of [3H]-dopamine into rat caudate putamen tissue; format: functional
[2] = target: T1, Sodium-dependent dopamine transporter; assay: Compound was evaluated for its ability to displace [3H]WIN-35428 from dopamine transporter in rat caudate putamen tissue; format: tissue-based
[3] = Rattus norvegicus, Caudate-putamen

T1 sequence (P23977 whole entry): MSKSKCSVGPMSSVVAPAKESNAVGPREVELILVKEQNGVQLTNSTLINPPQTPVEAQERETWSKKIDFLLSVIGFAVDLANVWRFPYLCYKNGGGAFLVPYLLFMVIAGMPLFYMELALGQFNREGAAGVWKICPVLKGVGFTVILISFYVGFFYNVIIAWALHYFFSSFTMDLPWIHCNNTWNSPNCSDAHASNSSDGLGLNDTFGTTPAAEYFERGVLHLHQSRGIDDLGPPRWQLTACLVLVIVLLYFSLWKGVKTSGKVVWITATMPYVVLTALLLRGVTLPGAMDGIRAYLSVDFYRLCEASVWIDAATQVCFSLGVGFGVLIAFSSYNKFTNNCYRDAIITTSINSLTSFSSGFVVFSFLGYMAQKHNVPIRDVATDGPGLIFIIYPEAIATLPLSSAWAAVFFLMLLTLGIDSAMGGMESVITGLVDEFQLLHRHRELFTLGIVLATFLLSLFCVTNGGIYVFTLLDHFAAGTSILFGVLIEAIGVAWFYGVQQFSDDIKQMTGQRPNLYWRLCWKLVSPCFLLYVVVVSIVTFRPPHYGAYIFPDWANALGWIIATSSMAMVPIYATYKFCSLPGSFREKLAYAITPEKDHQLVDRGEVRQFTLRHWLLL

| Structure (SMILES) | Ki [1] [µM] | also measured |
| --- | --- | --- |
| COC(=O)C[C@@H]1C2C[C@H](C)C(C[C@@H]1Cc1ccccc1)N2C (stereo partly specified) | 0.211 | – |
| COC(=O)CC1C(Cc2ccccc2)CC2CCC1N2C (stereo unspecified) | 0.033 | IC50 (Rattus norvegicus): 161 nM |
| COC(=O)[C@@H]1C2CC[C@H](C[C@@H]1c1ccccc1)N2C | – | IC50 [2]: 314 nM; IC50 (Rattus norvegicus; [3]): 373 nM |
| COC(=O)C[C@H]1C2C[C@@H](Cc3ccccc3)C(C[C@@H]1Cc1ccccc1)N2C (stereo partly specified) | 7.59 | – |
| COC(=O)C[C@@H]1C2C[C@@H](Cc3ccccc3)C(C[C@@H]1Cc1ccccc1)N2C (stereo partly specified) | 3.08 | – |
| COC(=O)C[C@@H]1C2CCC(C[C@@H]1Cc1ccccc1)N2C (stereo partly specified) | – | IC50 (Rattus norvegicus; [3]): 94 nM |
| COC(=O)CC1=C(Cc2ccccc2)CC2C(Cc3ccccc3)CC1N2C (stereo unspecified) | 4.83 | – |
| COC(=O)CC1C(Cc2ccccc2)CC2C(Cc3ccccc3)CC1N2C (stereo unspecified) | 3.08 | – |
| COC(=O)CC1C(Cc2ccccc2)CC2CCC1N2C (single isomer, unassigned; (+)) | 0.06 | IC50 (Rattus norvegicus): 208 nM |
| CC[C@@H]1CC2[C@@H](CC(=O)OC)[C@@H](Cc3ccccc3)CC1N2C (stereo in doubt; 19c) | 0.307 | – |
| CCCC[C@@H]1CC2[C@@H](CC(=O)OC)[C@@H](Cc3ccccc3)CC1N2C (stereo in doubt; 19e) | 8.58 | – |
| COC(=O)CC1C(Cc2ccccc2)CC2CCC1N2C (stereo in doubt; 20a) | – | IC50 (Rattus norvegicus): 457 nM |
| CC[C@@H]1CC2[C@@H](CC(=O)OC)[C@@H](Cc3ccccc3)CC1N2C (stereo in doubt; 20c) | 1.15 | – |
| CCC[C@H]1CC2[C@@H](CC(=O)OC)[C@@H](Cc3ccccc3)CC1N2C (stereo in doubt; 20d) | 7.24 | – |
| CCCC[C@@H]1CC2[C@@H](CC(=O)OC)[C@@H](Cc3ccccc3)CC1N2C (stereo in doubt; 20e) | 19.7 | – |
| COC(=O)C[C@H]1C2C[C@@H](C)C(C[C@@H]1Cc1ccccc1)N2C (stereo in doubt; 21b) | 0.057 | IC50 (Rattus norvegicus): 107 nM |
| CCC1CC2C(CC(=O)OC)C(Cc3ccccc3)CC1N2C (stereo in doubt; 21c) | 3.11 | – |
| CCCC1CC2C(CC(=O)OC)C(Cc3ccccc3)CC1N2C (stereo in doubt; 21d) | 5.85 | – |
| COC(=O)C[C@H]1C2C[C@@H](C)C(C[C@@H]1Cc1ccccc1)N2C (stereo in doubt; 22b) | 0.294 | IC50 (Rattus norvegicus): 532 nM |
| CCC1CC2C(CC(=O)OC)C(Cc3ccccc3)CC1N2C (stereo in doubt; 22c) | 6.21 | – |
| CCCC1CC2C(CC(=O)OC)C(Cc3ccccc3)CC1N2C (stereo in doubt; 22d) | 57.3 | – |
